The text below walks through data of ChEMBL document CHEMBL4138102, “Design, synthesis and evaluation of azaacridine derivatives as dual-target EGFR and Src kinase inhibitors for antitumor treatment” (Eur J Med Chem, 2017).

In test [1] the test system is K562. In words: Antiproliferative activity against human K562 cells after 48 hrs by MTT assay. The conditions noted are these: K562, 48 h. It counts as functional, cell-based. The essentials:
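K562 at 7×10⁵ cells mL^-1 seeded and held 12 h at 37 °C, 5% CO₂. Compound added in triplicate per concentration for 48 h. MTT (5 mg mL^-1 solution) added for 4 h at 37 °C, formazan dissolved in DMSO, absorbance read at 490 nm; IC₅₀ derived.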
In general terms: Formazan colour is commonly taken as a measure of viable cells.

Test [2] deals with A549. In words: Antiproliferative activity against human A549 cells after 48 hrs by MTT assay. The conditions noted are these: A549, 48 h. It counts as functional, cell-based. The essentials: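 A549 seeded at 5-7 × 10³ cells per well and incubated overnight at 37 °C, 5% CO₂. Medium then replaced with fresh medium holding graded compound concentrations or equal DMSO, 48 h. MTT (5 mg mL^-1 solution) added for 4 h, formazan dissolved in DMSO, absorbance read at 490 nm; IC₅₀ derived.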

In test [3] the target is Epidermal growth factor receptor (Homo sapiens) (UniProt P00533). In words: Inhibition of EGFR (unknown origin) at 10 uM after 15 mins by luminescence assay relative to control. The essentials: (§1)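 Contract HTRF-format assay: enzyme, substrate, ATP and compound mixed in 50 mM HEPES/NaOH pH 7.0, 0.02% NaN₃, 0.01% BSA, 0.1 mM orthovanadate, 5 mM MgCl₂, 1 mM DTT. Incubated 15 min at room temperature with compound in 2.5% DMSO. Streptavidin-XL665 and TK antibody europium cryptate added in KF/EDTA buffer; signal read on EnVision; % inhibition computed.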

Test [4] has the same target. In words: Inhibition of EGFR (unknown origin) at 1 uM after 15 mins by luminescence assay relative to control. The essentials: as §1
Test [5] concerns K562. In words: Induction of apoptosis in human K562 cells assessed as late apoptotic cells at 0.1 uM after 48 hrs by Annexin V-FITC/propidium iodide based flow cytometric analysis (reference value: 2.49%). The class given is functional. A general note: In flow cytometry, cells or beads pass a laser one at a time.
The subject of test [6] is A549. In words: Downregulation of SRC protein expression in human A549 cells after 48 hrs by Western blot analysis. It counts as functional, cell-based. The essentials: (§2)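 Cells exposed to 0, 0.1, 0.5 and 2.5 µM for 48 h, then lysed and protein quantified. Equal protein loads run on 10% SDS-PAGE, transferred to PVDF and probed for EGFR, p-EGFR, Src and p-Src with HRP secondaries and luminescence detection. Band density expressed as percentage of β-actin.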
(Immunoblotting shows a protein as a band on a membrane.)

Test [7] addresses Epidermal growth factor receptor (Homo sapiens) (UniProt P00533). In words: Inhibition of EGFR phosphorylation in human A549 cells after 48 hrs by Western blot analysis. It counts as cell-based. The essentials: as §2
Test [8] has as its system A549. In words: Downregulation of EGFR protein expression in human A549 cells by measuring EGFR level up to 2.5 uM after 48 hrs by Western blot analysis (reference value: 48.02%). The class given is functional. The essentials:
as §2

For test [9], the system named is A549. In words: Antiinvasive activity in human A549 cells at 0.1 uM preincubated for 6 hrs followed by cell seeding on the inserts to reach confluence for 12 hrs measured after 24 hrs by trypan blue staining-based bright-field light microscopic analysis relative to control. It counts as functional. The essentials:
(§3)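 A549 cells pretreated with compound for 6 h, seeded on fibronectin-coated 8 µm pore invasion inserts to reach confluence over 12 h, then cultured another 24 h with drug. Cells fixed in 4% formaldehyde, non-invading cells swabbed off, invaders stained with 0.08% trypan blue for 15 min. Five random bright-field views counted; mean ± SEM of five experiments versus control.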

Test [10] relates to Calf thymus DNA. In words: Binding affinity to calf thymus DNA by UV-visible absorption spectral analysis. The class given is nucleic-acid assay. Conditions: Bos taurus.
The subject of test [11] is A549. In words: Downregulation of EGFR protein expression in human A549 cells after 48 hrs by Western blot analysis. It counts as functional, cell-based. The essentials:
as §2

The test system of test [12] is K562. In words: Induction of apoptosis in human K562 cells assessed as late apoptotic cells at 1 uM after 48 hrs by Annexin V-FITC/propidium iodide based flow cytometric analysis (reference value: 2.49%). It counts as functional.
The target of test [13] is Proto-oncogene tyrosine-protein kinase Src (Homo sapiens) (UniProt P12931). In words: Inhibition of SRC (unknown origin) at 1 uM after 15 mins by luminescence assay relative to control. The essentials: as §1
Test [14] has as its system K562. In words: Induction of apoptosis in human K562 cells assessed as early apoptotic cells at 0.01 uM after 48 hrs by Annexin V-FITC/propidium iodide based flow cytometric analysis (reference value: 4.68%). The class given is functional.
Test [15] concerns the target Proto-oncogene tyrosine-protein kinase Src (Homo sapiens) (UniProt P12931). In words: Inhibition of SRC phosphorylation in human A549 cells after 48 hrs by Western blot analysis. The class given is cell-based. The essentials: as §2
In test [16] the test system is K562. In words: Induction of apoptosis in human K562 cells assessed as early apoptotic cells at 0.1 uM after 48 hrs by Annexin V-FITC/propidium iodide based flow cytometric analysis (reference value: 4.68%). It counts as functional.
The subject of test [17] is K562. In words: Induction of apoptosis in human K562 cells assessed as early apoptotic cells at 1 uM after 48 hrs by Annexin V-FITC/propidium iodide based flow cytometric analysis (reference value: 4.68%). It counts as functional.
Test [18] has as its system A549. In words: Antiinvasive activity in human A549 cells at 1 uM preincubated for 6 hrs followed by cell seeding on the inserts to reach confluence for 12 hrs measured after 24 hrs by trypan blue staining-based bright-field light microscopic analysis relative to control. It counts as functional. The essentials: as §3
Test [19] has as its system K562. In words: Induction of apoptosis in human K562 cells assessed as necrotic cells at 0.1 uM after 48 hrs by Annexin V-FITC/propidium iodide based flow cytometric analysis (reference value: 0.22%). The class given is functional.
Test [20] has as its system K562. In words: Induction of apoptosis in human K562 cells assessed as necrotic cells at 0.01 uM after 48 hrs by Annexin V-FITC/propidium iodide based flow cytometric analysis (reference value: 0.22%). It counts as functional.
Test [21] addresses Epidermal growth factor receptor (Homo sapiens) (UniProt P00533). In words: Inhibition of EGFR phosphorylation in human A549 cells by measuring EGFR phosphorylated protein level up to 2.5 uM after 48 hrs by Western blot analysis (reference value: 50.21%). It counts as cell-based. Also noted: scale not given: the % may be the effect or the level left. The essentials:
as §2

Test [22] has as its system Calf thymus DNA. In words: Binding affinity to calf thymus DNA by fluorescence titration method. It counts as nucleic-acid assay. Conditions: Bos taurus.
For test [23], the system named is K562. In words: Induction of apoptosis in human K562 cells after 48 hrs by Annexin V-FITC/propidium iodide based flow cytometric analysis. The class given is functional, cell-based.
Test [24] relates to K562. In words: Induction of apoptosis in human K562 cells assessed as necrotic cells at 1 uM after 48 hrs by Annexin V-FITC/propidium iodide based flow cytometric analysis (reference value: 0.22%). The class given is functional.
Test [25] deals with K562. In words: Induction of apoptosis in human K562 cells assessed as late apoptotic cells at 0.01 uM after 48 hrs by Annexin V-FITC/propidium iodide based flow cytometric analysis (reference value: 2.49%). It counts as functional.

Epidermal growth factor receptor (Homo sapiens), sequence (P00533 whole entry): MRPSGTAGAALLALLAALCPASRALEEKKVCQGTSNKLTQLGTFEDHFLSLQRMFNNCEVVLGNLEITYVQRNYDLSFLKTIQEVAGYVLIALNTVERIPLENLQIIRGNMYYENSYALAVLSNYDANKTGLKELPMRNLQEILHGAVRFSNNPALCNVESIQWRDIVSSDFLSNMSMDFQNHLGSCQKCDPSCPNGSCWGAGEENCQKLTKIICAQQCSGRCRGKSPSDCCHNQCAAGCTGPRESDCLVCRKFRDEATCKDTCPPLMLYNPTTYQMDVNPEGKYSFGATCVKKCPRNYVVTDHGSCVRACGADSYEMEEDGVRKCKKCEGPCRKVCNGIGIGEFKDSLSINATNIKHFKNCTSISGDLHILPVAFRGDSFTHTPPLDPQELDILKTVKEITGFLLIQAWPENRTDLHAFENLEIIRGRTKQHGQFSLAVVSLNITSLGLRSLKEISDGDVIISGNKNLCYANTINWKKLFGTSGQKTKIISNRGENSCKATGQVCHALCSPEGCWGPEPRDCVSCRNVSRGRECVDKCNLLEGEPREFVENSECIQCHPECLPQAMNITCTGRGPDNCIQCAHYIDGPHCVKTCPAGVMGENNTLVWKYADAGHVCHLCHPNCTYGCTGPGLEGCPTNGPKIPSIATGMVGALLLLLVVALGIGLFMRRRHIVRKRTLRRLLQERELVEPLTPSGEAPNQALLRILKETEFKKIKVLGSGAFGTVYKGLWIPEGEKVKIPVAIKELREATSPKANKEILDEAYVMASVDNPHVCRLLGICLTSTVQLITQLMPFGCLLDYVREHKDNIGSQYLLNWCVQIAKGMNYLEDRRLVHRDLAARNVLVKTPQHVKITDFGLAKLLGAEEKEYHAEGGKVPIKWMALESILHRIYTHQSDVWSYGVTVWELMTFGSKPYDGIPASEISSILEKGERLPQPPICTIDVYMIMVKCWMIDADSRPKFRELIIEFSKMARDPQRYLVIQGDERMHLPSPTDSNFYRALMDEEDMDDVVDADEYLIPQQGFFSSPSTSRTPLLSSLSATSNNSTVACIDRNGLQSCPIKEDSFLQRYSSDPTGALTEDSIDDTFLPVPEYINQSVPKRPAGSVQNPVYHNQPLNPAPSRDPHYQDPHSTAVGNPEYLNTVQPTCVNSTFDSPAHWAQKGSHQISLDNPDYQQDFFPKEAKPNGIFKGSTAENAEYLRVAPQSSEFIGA
Proto-oncogene tyrosine-protein kinase Src (Homo sapiens), sequence (P12931 2-536 limits assumed): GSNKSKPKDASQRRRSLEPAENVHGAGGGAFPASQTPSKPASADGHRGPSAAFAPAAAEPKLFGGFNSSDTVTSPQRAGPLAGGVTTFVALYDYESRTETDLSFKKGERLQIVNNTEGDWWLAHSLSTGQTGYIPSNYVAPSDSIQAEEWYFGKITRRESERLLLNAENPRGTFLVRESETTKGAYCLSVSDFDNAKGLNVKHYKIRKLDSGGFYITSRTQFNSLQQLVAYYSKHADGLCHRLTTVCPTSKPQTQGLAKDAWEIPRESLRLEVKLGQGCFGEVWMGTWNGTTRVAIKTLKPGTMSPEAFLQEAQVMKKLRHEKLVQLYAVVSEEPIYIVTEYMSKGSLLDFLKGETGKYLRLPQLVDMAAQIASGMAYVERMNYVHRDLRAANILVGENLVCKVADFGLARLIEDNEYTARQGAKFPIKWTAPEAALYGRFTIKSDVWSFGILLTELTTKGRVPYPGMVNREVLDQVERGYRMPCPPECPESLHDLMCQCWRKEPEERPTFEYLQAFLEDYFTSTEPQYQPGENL

For the compound `COc1cccc(C(=O)Nc2ccc(Nc3ncnc4c3Cc3ccccc3N4)cc2)c1`, the IC50 (in general, the midpoint of a concentration-inhibition curve) in the test with K562 [1] was found to be 2.16 µM; in the test with A549 [2] it was 14.1 µM. Further, the inhibition (commonly how much of the control response was suppressed) in test [3] was 35.4%.

Regarding `Cc1cccc(C(=O)Nc2cccc(Nc3ncnc4c3Cc3ccccc3N4)c2)c1`, the IC50 was 4.9 µM in the test with K562 [1] and more than 25 µM in the test with A549 [2]. Besides, in test [3], the inhibition is 53%.

As to `Cc1cccc(C(=O)Nc2ccc(Nc3ncnc4c3Cc3ccccc3N4)cc2)c1`, the IC50 in the test with K562 [1] was 3.62 µM; with A549 [2], 24.8 µM. The compound further registered an inhibition in test [3] of 51.1%.

Turning to `O=C(Nc1ccc(Nc2ncnc3c2Cc2ccccc2N3)cc1)c1cccc(Cl)c1`, the IC50 was found to be 0.41 µM in the test on K562 [1] and 20.7 µM in the test with A549 [2]. This compound had an inhibition in test [3] of 30.9%.

Turning to `COc1cccc(C(=O)Nc2cccc(Nc3ncnc4c3Cc3ccccc3N4)c2)c1`, the IC50 in the test with K562 [1] came out at 3.08 µM; in the test with A549 [2] it was 13.5 µM. The inhibition in test [3] is 31.9%.

For `O=C(Nc1cccc(Nc2ncnc3c2Cc2ccccc2N3)c1)c1ccccc1`, the IC50 with K562 [1] was 3.11 µM; in the test with A549 [2] it was 18.3 µM. In test [3], the inhibition was determined as 30.7%.

As to `O=C(Nc1ccc(Nc2ncnc3c2Cc2ccccc2N3)cc1)Nc1cccc(F)c1`, the 50% inhibitory concentration (IC50) in the test with K562 [1] came out at 3.14 µM; in the test with A549 [2], 6.82 µM. In [3], this compound registered an inhibition of 55.4%.

In turn, `COc1ccc2c(Nc3ccc(NC(=O)Nc4ccccc4)cc3)c3ccccc3nc2c1` yielded an IC50 in the test on A549 [2] of 9.03 µM. Moreover, the inhibition in test [3] turned out to be 21.4%.

`O=C(Nc1cccc(Nc2ncnc3c2Cc2ccccc2N3)c1)c1cccc(F)c1`: the IC50 in the test with K562 [1] came to 0.72 µM; in the test on A549 [2], 9.05 µM. The inhibition in test [3] worked out at 24.5%.

On to `O=C(Nc1ccccc1)Nc1ccc(Nc2ncnc3c2Cc2ccccc2N3)cc1`, for which the figures for the half-inhibitory concentration (IC50) in the test with K562 [1] and in the test on A549 [2] were 5.08 µM and 18 µM, respectively. The compound also had an inhibition in test [3] of 32%.

On to `COc1cccc(NC(=O)Nc2ccc(Nc3ncnc4c3Cc3ccccc3N4)cc2)c1`, for which the concentration for half-maximal inhibition (IC50) amounted to 3.62 µM in the test on K562 [1] and 13.4 µM in the test with A549 [2]. The inhibition in [3] was found to be 24.9%.

On to `O=C(Nc1cccc(Nc2ncnc3c2Cc2ccccc2N3)c1)c1cccc(C(F)(F)F)c1`, for which the figures for the concentration for half-maximal inhibition (IC50) with K562 [1] and with A549 [2] were 1.89 µM and 9.58 µM, respectively. Further, the inhibition in test [3] is 16.3%.

Compound `Cc1ccc(NC(=O)c2ccc(CN3CCN(C)CC3)cc2)cc1Nc1nccc(-c2cccnc2)n1` [IMATINIB] displayed an IC50 in the test with A549 [2] of 4.56 µM.

As to `O=C(Nc1ccc(Nc2ncnc3c2Cc2ccccc2N3)cc1)c1cccc(C(F)(F)F)c1`, the figures for the inhibition in [4] and in test [3] were 52.4% and 95.4%, respectively. Besides, the figures for the IC50 with K562 [1] and in the test with A549 [2] were 1.32 µM and 12.2 µM, respectively.

Turning to `O=C(Nc1cccc(Nc2ncnc3c2Cc2ccccc2N3)c1)c1cccc(Cl)c1`, the IC50 in the test on K562 [1] came out at 1.21 µM; in the test with A549 [2], 12.3 µM. The compound also returned an inhibition in [3] of 30.2%.

Take `O=C(Nc1ccc(Nc2ncnc3c2Cc2ccccc2N3)cc1)Nc1cccc(C(F)(F)F)c1`: the values for the IC50 in the test with K562 [1] and in the test on A549 [2] were 3.35 µM and 9.26 µM, respectively. Besides, the inhibition in test [3] came out at 35.4%.

For the compound `O=C(Nc1ccc(Nc2ncnc3c2Cc2ccccc2N3)cc1)c1cccc(F)c1`, the Activity in the test on K562 [5] was 27.11%; in the test with A549 [6], “Dose-dependent effect”; with A549 [8], 3.03%; in the test on A549 [11], “Dose-dependent effect”; in the test with K562 [12], 45.15%; in the test with K562 [14], 11.14%. Further, the Activity in the test with K562 [16] was 18.82%; in the test with K562 [17], 4.19%; with K562 [19], 1.06%; in the test on K562 [20] it was 0.17%; in test [21], 3.11%; in the test with K562 [23], “Dose-dependent effect”. The Activity is recorded as 0.77% with K562 [24] and 3.06% with K562 [25]. Moreover, the inhibition result in test [7] is “Dose-dependent effect”; in test [13] it was 72.1%; in test [15] it was “Dose-dependent effect”; in [3], 33.1 to 33.5%. The same compound showed an inhibition at 0.1 µM in the test with A549 [9] of 52.5%. The values for the 50% inhibitory concentration (IC50) in the test with K562 [1] and with A549 [2] were 0.22 µM and 0.253 µM, respectively. The compound further came in with a Kb with Calf thymus DNA [10] of 4.16 ×10³ /M. For the same compound, at 1 µM the inhibition with A549 [18] was 82.8%. The same compound had a K in the test with Calf thymus DNA [22] of 973 M⁻¹.

Take `O=C(Nc1ccc(Nc2ncnc3c2Cc2ccccc2N3)cc1)c1ccccc1`: the results for the IC50 in the test on K562 [1] and with A549 [2] were 2.52 µM and 14.3 µM, respectively. Besides, in [3], the inhibition was 12.6%.

In the case of `Cc1cccc(NC(=O)Nc2ccc(Nc3ncnc4c3Cc3ccccc3N4)cc2)c1`, the values for the IC50 in the test with K562 [1] and in the test with A549 [2] were 6.97 µM and more than 25 µM, respectively. In addition, in test [3], the inhibition came to 65.4%.

As to `O=C(Nc1ccc(Nc2ncnc3c2Cc2ccccc2N3)cc1)Nc1cccc(Cl)c1`, the results for the IC50 with K562 [1] and in the test with A549 [2] were 3.08 µM and 17.9 µM, respectively. In test [3], this compound came in with an inhibition of 42.1%.
